In ChEMBL document CHEMBL1134694, “Discovery of macrocyclic hydroxamic acids containing biphenylmethyl derivatives at P1', a series of selective TNF-alpha converting enzyme inhibitors with potent cellular activity in the inhibition of TNF-alpha release” (J Med Chem, 2001):

Assays:
Homo sapiens [1] = organism: Homo sapiens; test: Inhibition of TNF-alpha release in LPS-stimulated human whole blood assay(WBA); format: functional, organism-based
Summary of the method: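 Human whole blood stimulated with LPS; inhibition of TNF-alpha release measured in blood from three separate donors.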

Stromelysin-1 = Stromelysin-1 (Homo sapiens, UniProt P08254); test: Inhibition of matrix metalloprotease-3
Matrilysin = molecular target: T1, Matrilysin (Homo sapiens, UniProt P09237); test: Inhibition of matrix metalloprotease-7
T1 sequence (P09237 whole entry): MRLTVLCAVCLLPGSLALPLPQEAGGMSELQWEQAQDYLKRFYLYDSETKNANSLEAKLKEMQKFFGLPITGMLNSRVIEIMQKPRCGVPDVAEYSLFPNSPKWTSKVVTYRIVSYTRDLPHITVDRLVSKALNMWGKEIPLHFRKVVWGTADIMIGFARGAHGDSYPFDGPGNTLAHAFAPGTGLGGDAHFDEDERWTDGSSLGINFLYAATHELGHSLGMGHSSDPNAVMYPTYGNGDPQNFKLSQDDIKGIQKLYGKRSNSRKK

Neutrophil collagenase = Neutrophil collagenase (Homo sapiens, UniProt P22894); test: Inhibition of matrix metalloprotease-8
Collagenase 3 = Collagenase 3 (Homo sapiens, UniProt P45452); test: Inhibition of matrix metalloprotease-13
Stromelysin-2 = Stromelysin-2 (Homo sapiens, UniProt P09238); test: Inhibition of matrix metalloprotease-10
[2] = molecular target: Matrix metalloproteinase-14 (Homo sapiens, UniProt P50281); test: Inhibition of matrix metalloprotease-14
[3] = molecular target: Matrix metalloproteinase-15 (Homo sapiens, UniProt P51511); test: Inhibition of matrix metalloprotease-15
[4] = molecular target: Matrix metalloproteinase-16 (Homo sapiens, UniProt P51512); test: Inhibition of matrix metalloprotease-16
Interstitial collagenase [5] = molecular target: T2, Interstitial collagenase (Homo sapiens, UniProt P03956); test: Inhibition of matrix metalloprotease-1
T2 sequence (P03956 whole entry): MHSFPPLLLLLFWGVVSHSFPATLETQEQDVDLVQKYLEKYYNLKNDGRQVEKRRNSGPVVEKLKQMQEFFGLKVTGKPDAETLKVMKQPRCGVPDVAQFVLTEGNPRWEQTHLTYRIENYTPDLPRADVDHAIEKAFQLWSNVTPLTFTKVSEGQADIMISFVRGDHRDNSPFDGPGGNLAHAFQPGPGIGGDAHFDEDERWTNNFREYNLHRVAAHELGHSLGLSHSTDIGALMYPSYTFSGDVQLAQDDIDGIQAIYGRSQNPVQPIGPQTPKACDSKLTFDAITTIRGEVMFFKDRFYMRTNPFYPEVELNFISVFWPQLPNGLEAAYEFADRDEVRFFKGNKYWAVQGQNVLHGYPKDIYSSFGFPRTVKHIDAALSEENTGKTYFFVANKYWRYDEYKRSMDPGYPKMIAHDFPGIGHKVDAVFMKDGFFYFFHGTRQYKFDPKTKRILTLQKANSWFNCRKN

[6] = molecular target: Macrophage metalloelastase (Homo sapiens, UniProt P39900); test: Inhibition of matrix metalloprotease-12
Homo sapiens [7] = organism: Homo sapiens; test: Binding affinity against human serum protein; format: functional
Summary of the method: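 Binding to human serum proteins, reported as the mean percentage of compound bound across three determinations.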

[8] = molecular target: Matrix metalloproteinase-9 (Homo sapiens, UniProt P14780); test: Inhibition of human matrix metalloprotease-9
[9] = molecular target: Disintegrin and metalloproteinase domain-containing protein 17 (Sus scrofa, UniProt O77636)
[10] = molecular target: 72 kDa type IV collagenase (Homo sapiens, UniProt P08253)
Interstitial collagenase [11] = molecular target: T2, Interstitial collagenase; test: Inhibition of human matrix metalloprotease-1

Chain of Neutrophil collagenase (P22894 whole entry): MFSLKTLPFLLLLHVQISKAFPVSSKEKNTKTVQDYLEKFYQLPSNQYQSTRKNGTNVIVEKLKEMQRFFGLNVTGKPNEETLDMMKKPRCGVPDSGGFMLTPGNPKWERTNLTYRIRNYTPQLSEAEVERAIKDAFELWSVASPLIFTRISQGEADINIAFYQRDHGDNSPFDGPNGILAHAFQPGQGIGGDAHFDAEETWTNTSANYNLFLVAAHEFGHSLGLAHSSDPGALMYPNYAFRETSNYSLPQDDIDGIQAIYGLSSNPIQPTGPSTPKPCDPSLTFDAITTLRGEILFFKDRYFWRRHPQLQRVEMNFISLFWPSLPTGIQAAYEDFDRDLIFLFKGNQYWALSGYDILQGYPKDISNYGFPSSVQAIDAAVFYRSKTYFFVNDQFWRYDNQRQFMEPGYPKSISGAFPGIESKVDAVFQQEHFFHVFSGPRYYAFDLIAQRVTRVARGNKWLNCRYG
Chain of Matrix metalloproteinase-15 (P51511 whole entry): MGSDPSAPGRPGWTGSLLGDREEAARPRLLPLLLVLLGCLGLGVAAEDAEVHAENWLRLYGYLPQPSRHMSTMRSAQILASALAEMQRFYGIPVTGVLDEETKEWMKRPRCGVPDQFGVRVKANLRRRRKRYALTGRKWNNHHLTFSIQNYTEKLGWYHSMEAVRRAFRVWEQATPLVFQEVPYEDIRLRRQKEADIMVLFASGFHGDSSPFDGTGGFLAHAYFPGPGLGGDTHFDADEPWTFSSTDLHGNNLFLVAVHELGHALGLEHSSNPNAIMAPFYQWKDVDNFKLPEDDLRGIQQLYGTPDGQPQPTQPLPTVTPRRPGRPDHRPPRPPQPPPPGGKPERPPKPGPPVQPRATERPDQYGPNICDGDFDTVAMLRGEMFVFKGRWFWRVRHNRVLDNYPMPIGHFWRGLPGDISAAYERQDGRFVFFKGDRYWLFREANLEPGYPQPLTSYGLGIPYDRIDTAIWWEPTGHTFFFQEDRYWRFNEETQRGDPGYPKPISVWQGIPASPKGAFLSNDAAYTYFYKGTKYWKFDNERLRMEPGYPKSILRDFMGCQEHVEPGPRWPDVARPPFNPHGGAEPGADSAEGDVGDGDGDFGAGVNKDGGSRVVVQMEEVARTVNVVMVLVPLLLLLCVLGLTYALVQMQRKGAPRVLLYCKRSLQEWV
Chain of 72 kDa type IV collagenase (P08253 whole entry): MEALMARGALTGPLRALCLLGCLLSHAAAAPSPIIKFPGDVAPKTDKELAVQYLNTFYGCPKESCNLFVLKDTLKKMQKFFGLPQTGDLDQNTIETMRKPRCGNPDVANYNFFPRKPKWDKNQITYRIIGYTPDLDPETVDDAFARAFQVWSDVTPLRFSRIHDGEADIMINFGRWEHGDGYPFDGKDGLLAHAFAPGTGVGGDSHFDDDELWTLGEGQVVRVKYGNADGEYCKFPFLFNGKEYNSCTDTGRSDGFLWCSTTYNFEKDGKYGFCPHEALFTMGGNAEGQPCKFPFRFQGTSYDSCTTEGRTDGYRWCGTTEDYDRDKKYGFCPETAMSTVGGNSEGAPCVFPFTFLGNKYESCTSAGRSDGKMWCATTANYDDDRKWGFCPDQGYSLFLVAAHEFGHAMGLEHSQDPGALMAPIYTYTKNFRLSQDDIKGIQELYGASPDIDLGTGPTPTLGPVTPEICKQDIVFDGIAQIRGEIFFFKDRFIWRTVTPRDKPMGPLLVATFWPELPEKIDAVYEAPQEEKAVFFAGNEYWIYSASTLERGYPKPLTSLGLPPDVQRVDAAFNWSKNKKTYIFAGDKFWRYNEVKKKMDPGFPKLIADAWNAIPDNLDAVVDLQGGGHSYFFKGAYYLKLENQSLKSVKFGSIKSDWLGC
Chain of Stromelysin-2 (P09238 whole entry): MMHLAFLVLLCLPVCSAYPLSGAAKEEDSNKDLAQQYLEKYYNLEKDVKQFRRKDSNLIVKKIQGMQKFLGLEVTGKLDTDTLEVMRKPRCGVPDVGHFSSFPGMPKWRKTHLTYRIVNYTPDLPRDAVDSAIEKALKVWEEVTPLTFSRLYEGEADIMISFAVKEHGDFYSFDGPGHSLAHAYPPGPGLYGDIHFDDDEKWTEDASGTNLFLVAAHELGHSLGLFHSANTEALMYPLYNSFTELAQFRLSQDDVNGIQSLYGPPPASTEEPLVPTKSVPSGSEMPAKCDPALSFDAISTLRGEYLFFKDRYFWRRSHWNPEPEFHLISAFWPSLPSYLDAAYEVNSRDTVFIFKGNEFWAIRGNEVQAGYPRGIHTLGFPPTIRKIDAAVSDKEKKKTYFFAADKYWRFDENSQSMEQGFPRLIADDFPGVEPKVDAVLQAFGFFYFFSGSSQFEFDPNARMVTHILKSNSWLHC
Chain of Matrix metalloproteinase-9 (P14780 whole entry, the tested form may be a part): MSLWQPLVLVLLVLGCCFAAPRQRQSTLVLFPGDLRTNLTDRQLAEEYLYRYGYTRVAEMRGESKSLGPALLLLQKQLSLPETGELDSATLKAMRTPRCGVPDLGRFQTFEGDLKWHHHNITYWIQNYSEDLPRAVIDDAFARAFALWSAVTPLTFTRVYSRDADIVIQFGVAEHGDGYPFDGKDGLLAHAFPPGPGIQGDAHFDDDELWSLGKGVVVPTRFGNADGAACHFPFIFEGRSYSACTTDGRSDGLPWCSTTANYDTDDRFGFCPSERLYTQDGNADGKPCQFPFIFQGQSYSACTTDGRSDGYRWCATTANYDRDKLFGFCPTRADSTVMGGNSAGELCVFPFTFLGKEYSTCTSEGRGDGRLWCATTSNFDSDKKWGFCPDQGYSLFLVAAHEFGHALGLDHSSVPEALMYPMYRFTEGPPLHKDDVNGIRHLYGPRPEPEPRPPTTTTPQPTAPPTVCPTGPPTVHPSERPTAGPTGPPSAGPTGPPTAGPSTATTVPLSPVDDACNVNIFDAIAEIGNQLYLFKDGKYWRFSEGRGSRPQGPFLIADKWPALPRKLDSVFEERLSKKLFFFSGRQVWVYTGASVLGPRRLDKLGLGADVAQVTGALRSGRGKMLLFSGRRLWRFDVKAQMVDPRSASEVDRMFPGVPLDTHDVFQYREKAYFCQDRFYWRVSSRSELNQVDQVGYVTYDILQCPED
Chain of Stromelysin-1 (P08254 whole entry): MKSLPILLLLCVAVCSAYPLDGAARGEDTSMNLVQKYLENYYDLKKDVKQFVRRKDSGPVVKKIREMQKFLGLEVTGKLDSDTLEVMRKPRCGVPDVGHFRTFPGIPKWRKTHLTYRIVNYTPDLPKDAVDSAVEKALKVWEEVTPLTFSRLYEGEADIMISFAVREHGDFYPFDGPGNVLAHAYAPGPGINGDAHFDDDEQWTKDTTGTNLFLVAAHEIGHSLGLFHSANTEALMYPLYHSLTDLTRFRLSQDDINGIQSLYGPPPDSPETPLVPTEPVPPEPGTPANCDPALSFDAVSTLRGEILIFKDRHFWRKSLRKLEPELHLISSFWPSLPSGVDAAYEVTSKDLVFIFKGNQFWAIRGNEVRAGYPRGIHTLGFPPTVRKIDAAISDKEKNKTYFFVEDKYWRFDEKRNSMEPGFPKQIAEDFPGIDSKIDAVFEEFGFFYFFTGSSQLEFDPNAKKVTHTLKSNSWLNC
Chain of Disintegrin and metalloproteinase domain-containing protein 17 (O77636 whole entry, the tested form may be a part): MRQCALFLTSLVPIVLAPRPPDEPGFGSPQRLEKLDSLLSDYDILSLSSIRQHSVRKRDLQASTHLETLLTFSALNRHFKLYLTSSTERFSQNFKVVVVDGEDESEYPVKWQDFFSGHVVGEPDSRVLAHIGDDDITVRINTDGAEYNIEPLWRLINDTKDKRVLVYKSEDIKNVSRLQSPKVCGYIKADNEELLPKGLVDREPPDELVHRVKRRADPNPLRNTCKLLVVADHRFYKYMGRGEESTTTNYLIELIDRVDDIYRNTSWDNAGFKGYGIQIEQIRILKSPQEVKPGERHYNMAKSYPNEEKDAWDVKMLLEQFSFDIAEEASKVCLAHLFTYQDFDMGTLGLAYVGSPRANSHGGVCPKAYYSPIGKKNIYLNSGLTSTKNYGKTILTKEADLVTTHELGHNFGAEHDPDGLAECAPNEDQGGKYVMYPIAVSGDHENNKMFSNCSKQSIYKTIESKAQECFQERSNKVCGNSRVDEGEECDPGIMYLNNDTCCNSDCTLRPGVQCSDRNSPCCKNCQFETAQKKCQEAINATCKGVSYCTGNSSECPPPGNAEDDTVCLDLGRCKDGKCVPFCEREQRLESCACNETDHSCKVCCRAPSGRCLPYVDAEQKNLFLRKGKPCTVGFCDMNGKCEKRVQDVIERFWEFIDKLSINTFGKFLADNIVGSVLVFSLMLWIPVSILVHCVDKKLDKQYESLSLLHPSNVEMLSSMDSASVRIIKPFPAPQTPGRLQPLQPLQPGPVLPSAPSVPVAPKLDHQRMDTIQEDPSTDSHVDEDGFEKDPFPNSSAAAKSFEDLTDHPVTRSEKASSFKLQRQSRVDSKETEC
Chain of Macrophage metalloelastase (P39900 whole entry): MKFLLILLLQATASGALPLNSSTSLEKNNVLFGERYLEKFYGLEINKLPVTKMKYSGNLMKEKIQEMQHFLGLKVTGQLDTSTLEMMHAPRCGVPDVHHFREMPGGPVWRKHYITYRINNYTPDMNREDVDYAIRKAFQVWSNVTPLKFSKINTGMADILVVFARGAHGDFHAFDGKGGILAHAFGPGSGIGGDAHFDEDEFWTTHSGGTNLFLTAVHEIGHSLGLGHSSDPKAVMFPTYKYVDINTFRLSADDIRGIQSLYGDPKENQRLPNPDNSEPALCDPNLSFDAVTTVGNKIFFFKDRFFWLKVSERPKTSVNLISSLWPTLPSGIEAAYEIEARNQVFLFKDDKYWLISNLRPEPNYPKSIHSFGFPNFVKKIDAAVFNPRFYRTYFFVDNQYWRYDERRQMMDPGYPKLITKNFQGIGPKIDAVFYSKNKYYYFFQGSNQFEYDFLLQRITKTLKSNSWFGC

IC50 (Homo sapiens [1]) [nM]	Ki (Stromelysin-1) [nM]	Ki (Matrilysin) [nM]	Ki (Neutrophil collagenase) [nM]	Ki (Collagenase 3) [nM]	Ki (Stromelysin-2) [nM]	Ki [2] [nM]	Ki [3] [nM]	Ki [4] [nM]	Ki (Interstitial collagenase [5]) [nM]	Ki [6] [nM]	Bound (Homo sapiens [7]) [%]	Ki [8] [nM]	Ki [9] [nM]	Ki [10] [nM]	Ki (Interstitial collagenase [11]) [nM]	SMILES
180	> 2000	> 2000	272	> 2000	> 2000	> 2000	> 2000	> 2000	> 2000	35	71	> 2000	4.6	> 2000	–	O=C1NCCCC[C@@H](C(=O)NCC(=O)N2CCNCC2)NC(=O)[C@H](Cc2ccc(-c3cc(C(F)(F)F)cc(C(F)(F)F)c3)cc2)[C@@H](C(=O)NO)CCCO1
380	–	–	–	–	–	–	–	–	> 2000	–	33	1170	3.8	450	–	CNC(=O)CNC(=O)[C@@H]1CCCCNC(=O)OCCC[C@H](C(=O)NO)[C@@H](Cc2ccc(-c3ccccc3C(F)(F)F)cc2)C(=O)N1
410	–	–	–	–	–	–	–	–	> 2000	–	5	> 2000	6.5	> 2000	–	CS(=O)(=O)c1ccccc1-c1ccc(C[C@H]2C(=O)N[C@H](C(=O)NCC(=O)N3CCOCC3)CCCCNC(=O)OCCC[C@@H]2C(=O)NO)cc1
60	582	177	672	50	> 2000	> 2000	> 2000	> 2000	> 2000	390	36	1790	1.7	700	–	O=C1NCCCC[C@@H](C(=O)NCC(=O)N2CCNCC2)NC(=O)[C@H](Cc2ccc(-c3ccccc3C(F)(F)F)cc2)[C@@H](C(=O)NO)CCCO1
–	–	–	–	–	–	–	–	–	–	–	1	–	–	–	–	CC(C)C[C@H]1C(=O)N[C@H](C(=O)NCC(=O)N2CCOCC2)CCCCNC(=O)OCCC[C@@H]1C(=O)NO
227	–	–	–	–	–	–	–	–	> 2000	–	83	183	2.8	50	–	O=C1NCCCC[C@@H](C(=O)NCC(=O)N2CCOCC2)NC(=O)[C@H](Cc2ccc(-c3cc(Cl)cc(Cl)c3)cc2)[C@@H](C(=O)NO)CCCO1
180	> 2000	1340	428	442	> 2000	> 2000	> 2000	> 2000	> 2000	> 2000	–	> 2000	1.5	1870	–	NC(=O)CNC(=O)[C@@H]1CCCCNC(=O)OCCC[C@H](C(=O)NO)[C@@H](Cc2ccc(-c3ccccc3C(F)(F)F)cc2)C(=O)N1
120	–	–	–	–	–	–	–	–	> 2000	–	29	91	3.7	11	–	O=C1NCCCC[C@@H](C(=O)NCC(=O)N2CCNCC2)NC(=O)[C@H](Cc2ccc(-c3cccc(C(F)(F)F)c3)cc2)[C@@H](C(=O)NO)CCCO1
3700	–	–	–	–	–	–	–	–	–	–	25	21	6.3	0.64	> 2000	O=C1NCCCC[C@@H](C(=O)NCC(=O)N2CCOCC2)NC(=O)[C@H](Cc2ccc(-c3c(F)cccc3F)cc2)[C@@H](C(=O)NO)CCCO1
70	> 2000	834	126	653	> 2000	> 2000	> 2000	> 2000	> 2000	> 2000	55	> 2000	2.8	> 2000	–	O=C1NCCCC[C@@H](C(=O)NCC(=O)N2CCOCC2)NC(=O)[C@H](Cc2ccc(-c3ccccc3C(F)(F)F)cc2)[C@@H](C(=O)NO)CCCO1
